Here are results for three compounds from ChEMBL document CHEMBL4402517, “Rational modification of Mannich base-type derivatives as novel antichagasic compounds: Synthesis, in vitro and in vivo evaluation” (Bioorg Med Chem, 2019).

The nature of series [1]: Genotoxicity in Salmonella typhimurium TA1535 harboring pSK1002 assessed as survival at 0.063 mg/ml in presence of Sprague-Dawley rat liver S9 fraction metabolic activation by SOS/umu assay relative to control. As to conditions: salmonella enterica subsp. enterica serovar typhimurium, read-out: Survival. In kind it is toxicity, subcellular. The method, boiled down: (§1)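 Survival of S. typhimurium TA1535/pSK1002 exposed to a range of compound concentrations with or without S9 mix in 96-well format. Survival percentage measured as the cytotoxicity arm of the SOS/umu test. Concentrations with survival ≥80% are counted as non-cytotoxic.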

Series [2] can be described thus: Toxicity in BALB/c mouse infected with Trypanosoma cruzi MHOM/Pe/2011/Arequipa;DTU 5 bloodstream trypomastigote assessed as change in serum aspartate aminotransferase level in acute phase at 20 mg/kg/day, po administered for 5 consecutive days starting from day 8 post infection and measured on day 100 post infection by biochemical assay relative to control. The series is classed as organism-based. The following applies: in vivo. The method in brief: (§2)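 Female BALB/c mice (10–12 weeks, 14–20 g; groups of three) were infected i.p. with 5 × 10^5 Arequipa bloodstream trypomastigotes. Dosing was oral at 20 mg/kg/day for 5 days, from day 8 pi (acute) or day 70 pi (chronic), as a 2 mg/ml suspension in 5% DMSO/0.5% HPMC; controls received vehicle. Cyclophosphamide 200 mg/kg i.p. was given at day 80 pi. Serum was collected 2 days post-treatment and at necropsy by cardiac puncture and compared with infected untreated controls.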

The nature of series [3]: Toxicity in BALB/c mouse infected with Trypanosoma cruzi MHOM/Pe/2011/Arequipa;DTU 5 bloodstream trypomastigote assessed as decrease in serum alkaline phosphatase level in acute phase at 20 mg/kg/day, po administered for 5 consecutive days starting from day 8 post infection and measured at day 14 post infection by biochemical analysis relative to control. As to conditions: in vivo. The arrangement: scale not given: the % may be the effect or the level left. In kind it is organism-based. The method, boiled down: as §2

A short description of series [4]: Genotoxicity in Salmonella typhimurium TA1535 harboring pSK1002 assessed as umu gene induction at 0.063 mg/ml in presence of Sprague-Dawley rat liver S9 fraction metabolic activation by SOS/umu assay relative to control. In kind it is toxicity, subcellular. The following applies: salmonella enterica subsp. enterica serovar typhimurium, read-out: FC. The method, boiled down: (§3)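 umu induction in S. typhimurium TA1535/pSK1002, with or without S9 mix, in 96-well format. β-galactosidase read colorimetrically with ONPG substrate. Output given as relative units and induction factor (IF). The run is valid if positive controls reach IF ≥2. A compound counts as genotoxic at IF ≥2 at a concentration giving ≥80% bacterial survival.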

The nature of series [5]: Toxicity in BALB/c mouse infected with Trypanosoma cruzi MHOM/Pe/2011/Arequipa;DTU 5 bloodstream trypomastigote assessed as increase in serum total bilirubin level in acute phase at 20 mg/kg/day, po administered for 5 consecutive days starting from day 8 post infection and measured at day 14 post infection by biochemical analysis relative to control. The series is classed as organism-based. The following applies: in vivo. The method, boiled down: as §2

A short description of series [6]: Genotoxicity in Salmonella typhimurium TA1535 harboring pSK1002 assessed as umu gene induction at 0.002 mg/ml in presence of Sprague-Dawley rat liver S9 fraction metabolic activation by SOS/umu assay relative to control. The series is classed as toxicity, subcellular. As to conditions: salmonella enterica subsp. enterica serovar typhimurium, read-out: FC. The method, boiled down: as §3

The nature of series [7]: Genotoxicity in Salmonella typhimurium TA1535 harboring pSK1002 assessed as survival at 0.008 mg/ml in presence of Sprague-Dawley rat liver S9 fraction metabolic activation by SOS/umu assay relative to control. As to conditions: salmonella enterica subsp. enterica serovar typhimurium, read-out: Survival. The series is classed as toxicity, subcellular. The method, boiled down: as §1

Series [8] in a line: Genotoxicity in Salmonella typhimurium TA1535 harboring pSK1002 assessed as survival at 0.125 mg/ml in presence of Sprague-Dawley rat liver S9 fraction metabolic activation by SOS/umu assay relative to control. In kind it is toxicity, subcellular. The following applies: salmonella enterica subsp. enterica serovar typhimurium, read-out: Survival. The method in brief:
as §1

The nature of series [9]: Toxicity in BALB/c mouse infected with Trypanosoma cruzi MHOM/Pe/2011/Arequipa;DTU 5 bloodstream trypomastigotes assessed as decrease in serum alkaline phosphatase level in chronic phase at 20 mg/kg/day, po administered for 5 consecutive days starting from day 70 post infection measured on day 100 post infection relative to control. Also on record: scale not given: the % may be the effect or the level left. The series is classed as organism-based. The following applies: in vivo. The method, boiled down:
as §2

Series [10] can be described thus: Toxicity in BALB/c mouse infected with Trypanosoma cruzi MHOM/Pe/2011/Arequipa;DTU 5 bloodstream trypomastigote assessed as decrease in serum aspartate aminotransferase level in chronic phase at 20 mg/kg/day, po administered for 5 consecutive days starting from day 70 post infection and measured at day 76 post infection relative to control. In kind it is organism-based. The arrangement: scale not given: the % may be the effect or the level left. As to conditions: in vivo. The method in brief:
as §2

Series [11] can be described thus: Genotoxicity in Salmonella typhimurium TA1535 harboring pSK1002 assessed as umu gene induction at 0.25 mg/ml in absence of Sprague-Dawley rat liver S9 fraction metabolic activation by SOS/umu assay relative to control. The series is classed as toxicity. As to conditions: salmonella enterica subsp. enterica serovar typhimurium, read-out: FC. The method in brief:
as §3

Series [12] is described as follows: Genotoxicity in Salmonella typhimurium TA1535 harboring pSK1002 assessed as umu gene induction at 0.031 mg/ml in presence of Sprague-Dawley rat liver S9 fraction metabolic activation by SOS/umu assay relative to control. As to conditions: salmonella enterica subsp. enterica serovar typhimurium, read-out: FC. In kind it is toxicity, subcellular. The method, boiled down:
as §3

Series [13] can be described thus: Genotoxicity in Salmonella typhimurium TA1535 harboring pSK1002 assessed as umu gene induction at 0.031 mg/ml in absence of Sprague-Dawley rat liver S9 fraction metabolic activation by SOS/umu assay relative to control. The series is classed as toxicity. As to conditions: salmonella enterica subsp. enterica serovar typhimurium, read-out: FC. The method, boiled down: as §3

Series [14] in a line: Toxicity in BALB/c mouse infected with Trypanosoma cruzi MHOM/Pe/2011/Arequipa;DTU 5 bloodstream trypomastigote assessed as decrease in serum uric acid level in chronic phase at 20 mg/kg/day, po administered for 5 consecutive days starting from day 70 post infection and measured at day 76 post infection relative to control. In kind it is organism-based. The arrangement: scale not given: the % may be the effect or the level left. The following applies: in vivo. The method in brief: as §2

The nature of series [15]: Toxicity in BALB/c mouse infected with Trypanosoma cruzi MHOM/Pe/2011/Arequipa;DTU 5 bloodstream trypomastigote assessed as decrease in serum lactate dehydrogenase level in chronic phase at 20 mg/kg/day, po administered for 5 consecutive days starting from day 70 post infection measured on day 100 post infection relative to control. The following applies: in vivo. Also on record: scale not given: the % may be the effect or the level left. In kind it is organism-based. The method in brief:
as §2

Series [16] can be described thus: Genotoxicity in Salmonella typhimurium TA1535 harboring pSK1002 assessed as umu gene induction at 0.016 mg/ml in presence of Sprague-Dawley rat liver S9 fraction metabolic activation by SOS/umu assay relative to control. The series is classed as toxicity, subcellular. The following applies: salmonella enterica subsp. enterica serovar typhimurium, read-out: FC. The method in brief:
as §3

Series [17] in a line: Toxicity in BALB/c mouse infected with Trypanosoma cruzi MHOM/Pe/2011/Arequipa;DTU 5 bloodstream trypomastigote assessed as change in serum aspartate aminotransferase level in chronic phase at 20 mg/kg/day, po administered for 5 consecutive days starting from day 70 post infection measured on day 100 post infection relative to control. In kind it is organism-based. The following applies: in vivo. The method, boiled down:
as §2

Series [18] in a line: Genotoxicity in Salmonella typhimurium TA1535 harboring pSK1002 assessed as survival at 0.001 mg/ml in presence of Sprague-Dawley rat liver S9 fraction metabolic activation by SOS/umu assay relative to control. The series is classed as toxicity, subcellular. As to conditions: salmonella enterica subsp. enterica serovar typhimurium, read-out: Survival. The method, boiled down:
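Salmonella typhimurium TA1535/pSK1002 was exposed to compounds at several concentrations with or without S9 mix, and bacterial survival % was measured. β-galactosidase induction was measured colorimetrically with ONPG substrate. Genotoxicity was counted where IF ≥ 2 at ≥80% survival; runs were valid if positive controls reached IF ≥ 2.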

The nature of series [19]: Genotoxicity in Salmonella typhimurium TA1535 harboring pSK1002 assessed as survival at 0.031 mg/ml in presence of Sprague-Dawley rat liver S9 fraction metabolic activation by SOS/umu assay relative to control. The series is classed as toxicity, subcellular. The following applies: salmonella enterica subsp. enterica serovar typhimurium, read-out: Survival. The method in brief:
as §1

Series [20] is described as follows: Genotoxicity in Salmonella typhimurium TA1535 harboring pSK1002 assessed as umu gene induction at 0.008 mg/ml in presence of Sprague-Dawley rat liver S9 fraction metabolic activation by SOS/umu assay relative to control. In kind it is toxicity, subcellular. The following applies: salmonella enterica subsp. enterica serovar typhimurium, read-out: FC. The method in brief:
as §3

On to `O=C(CCN1CCN(c2ccc(C(F)(F)F)cc2)CC1)c1ccc(O)cc1`, for which the viability at 0.063 mg/ml in [1] is 92.9%. The Activity in [2] is recorded as greater than 10%; in [3] it was “<= 30%”; in [5], greater than 40%; in series [9] it was “<= 30%”; in series [10], “<= 10%”; in series [14] it was “<= 20%”. Besides, the results for the Activity result in series [15] and in series [17] were “<= 30%” and greater than 10%, respectively. Moreover, the fold induction at 0.063 mg/ml in series [4] was 0.85. Also, in series [6], the fold induction at 0.002 mg/ml amounted to 0.89. In addition, in [7], the viability at 0.008 mg/ml worked out at 104%. Further, the viability at 0.125 mg/ml in [8] was 138%. Further, the fold induction at 0.25 mg/ml in series [11] amounted to 0.52. For the same compound, the fold induction at 0.031 mg/ml in series [12] came out at 0.87; in [13], 0.66. The fold induction at 0.016 mg/ml in series [16] was 0.79. The viability at 0.001 mg/ml in [18] is 106%. For the same compound, the viability at 0.031 mg/ml in series [19] turned out to be 107%. In addition, the fold induction at 0.008 mg/ml in series [20] turned out to be 0.83.
For `O=C(Cn1ccnc1[N+](=O)[O-])NCc1ccccc1` [BENZNIDAZOLE], the Activity entry in series [9] is reported as “<= 10%”; in series [14], “<= 30%”; in series [15], “<= 10%”; in series [17], greater than 10%.
For `O=C(CCN1CCN(c2ccc(Cl)cc2)CC1)c1ccc(O)cc1`, the viability at 0.063 mg/ml in [1] came to 86.7%. The Activity in series [2] is greater than 10%; in [3], “<= 10%”; in series [5], “<= 10%”; in series [10] it was “<= 10%”. Also, in [4], the fold induction at 0.063 mg/ml came out at 0.87. Besides, in series [6], the fold induction at 0.002 mg/ml is 0.74. For the same compound, in series [7], the viability at 0.008 mg/ml worked out at 109%. Besides, the viability at 0.125 mg/ml in series [8] was 113%. For the same compound, the fold induction at 0.25 mg/ml in [11] worked out at 0.49. Also, the fold induction at 0.031 mg/ml in [12] was 0.83; in series [13] it was 0.7. For the same compound, in [16], the fold induction at 0.016 mg/ml turned out to be 0.84. Moreover, in [18], the viability at 0.001 mg/ml amounted to 106%. Besides, the viability at 0.031 mg/ml in [19] is 102%. Also, the fold induction at 0.008 mg/ml in [20] was determined as 0.77.
